# Legend:
# [1] = molecular target: T1, Tyrosine-protein kinase JAK3 (Homo sapiens) (UniProt P52333); experiment: Inhibition of JAK3 at 10 uM by HTRF assay relative to control
# T1 sequence (whole entry): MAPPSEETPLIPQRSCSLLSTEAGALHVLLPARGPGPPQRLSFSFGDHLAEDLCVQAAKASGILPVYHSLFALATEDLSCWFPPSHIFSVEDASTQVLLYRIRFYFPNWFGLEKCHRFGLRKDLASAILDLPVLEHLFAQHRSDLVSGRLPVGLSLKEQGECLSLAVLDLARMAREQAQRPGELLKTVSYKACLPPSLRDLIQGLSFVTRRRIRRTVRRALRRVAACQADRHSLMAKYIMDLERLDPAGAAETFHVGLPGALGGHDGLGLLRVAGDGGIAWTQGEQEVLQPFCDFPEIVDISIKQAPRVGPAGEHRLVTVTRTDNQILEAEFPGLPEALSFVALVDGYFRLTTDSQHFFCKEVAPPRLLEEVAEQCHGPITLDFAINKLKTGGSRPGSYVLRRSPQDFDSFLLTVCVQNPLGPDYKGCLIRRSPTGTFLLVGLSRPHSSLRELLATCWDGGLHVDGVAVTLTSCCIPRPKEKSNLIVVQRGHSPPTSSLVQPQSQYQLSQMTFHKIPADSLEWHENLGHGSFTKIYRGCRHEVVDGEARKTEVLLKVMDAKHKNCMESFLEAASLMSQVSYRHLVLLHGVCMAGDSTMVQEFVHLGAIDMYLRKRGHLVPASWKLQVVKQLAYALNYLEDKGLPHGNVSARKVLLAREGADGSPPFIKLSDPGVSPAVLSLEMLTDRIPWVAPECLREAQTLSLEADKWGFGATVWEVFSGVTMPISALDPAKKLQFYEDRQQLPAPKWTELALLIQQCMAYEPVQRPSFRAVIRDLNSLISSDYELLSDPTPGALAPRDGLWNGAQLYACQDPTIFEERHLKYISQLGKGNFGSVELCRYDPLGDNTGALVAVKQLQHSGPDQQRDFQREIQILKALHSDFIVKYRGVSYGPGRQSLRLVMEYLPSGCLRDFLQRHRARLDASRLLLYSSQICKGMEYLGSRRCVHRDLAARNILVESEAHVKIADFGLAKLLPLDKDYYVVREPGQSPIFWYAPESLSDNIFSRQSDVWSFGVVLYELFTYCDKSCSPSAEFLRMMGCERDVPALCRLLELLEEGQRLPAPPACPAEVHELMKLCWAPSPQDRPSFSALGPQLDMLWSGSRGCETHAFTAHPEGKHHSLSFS
# Summary of the method: (§1)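 HTRF kinase assay, one panel of kinases. Inhibitor stock 50 µM in 100% DMSO; tested at 10 µM. ATP and substrate at final levels near Km. Final buffer: 50 mM Hepes/NaOH pH 7.4, 40 µM Na3VO4, 0.005% Tween-20, 1 mM DTT, MnCl2 or MgCl2 at kinase-dependent levels. Started by adding ATP/substrate. Reaction run at room temperature, time varied by kinase. Detection mix in 50 mM Hepes pH 7.4, 0.1% BSA, 150 mM KF, incubated ≥1 h at room temperature. Activity expressed as % of uninhibited control; n=2.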
# [2] = molecular target: 3-phosphoinositide-dependent protein kinase 1 (Homo sapiens) (UniProt O15530); experiment: Inhibition of PDK1 at 10 uM by HTRF assay relative to control
# [3] = molecular target: Focal adhesion kinase 1 (Homo sapiens) (UniProt Q05397); experiment: Inhibition of FAK at 10 uM by HTRF assay relative to control; summary of the method: as §1
# [4] = molecular target: MAP kinase-activated protein kinase 2 (Homo sapiens) (UniProt P49137); experiment: Inhibition of MAPKAPK2 at 10 uM by HTRF assay relative to control; summary of the method: as §1
# [5] = molecular target: Tyrosine-protein kinase Lck (Homo sapiens) (UniProt P06239); experiment: Inhibition of Lck at 10 uM by HTRF assay relative to control; summary of the method: as §1
# [6] = molecular target: Calcium/calmodulin-dependent protein kinase type II subunit alpha (Homo sapiens) (UniProt Q9UQM7); experiment: Inhibition of CaMK2alpha at 10 uM by HTRF assay relative to control; summary of the method: as §1
# [7] = molecular target: Vascular endothelial growth factor receptor 1 (Homo sapiens) (UniProt P17948); experiment: Inhibition of FLT1 at 10 uM by HTRF assay relative to control; summary of the method: as §1
# [8] = molecular target: RAC-alpha serine/threonine-protein kinase (Homo sapiens) (UniProt P31749); experiment: Inhibition of AKT1/PKBalpha at 10 uM by HTRF assay relative to control; summary of the method: as §1
# [9] = molecular target: Fibroblast growth factor receptor 1 (Homo sapiens) (UniProt P11362); experiment: Inhibition of FGFR1 at 10 uM by HTRF assay relative to control; summary of the method: as §1
# [10] = molecular target: Platelet-derived growth factor receptor beta (Homo sapiens) (UniProt P09619); experiment: Inhibition of PDGFRbeta at 10 uM by HTRF assay relative to control; summary of the method: as §1
# [11] = molecular target: Cyclin-dependent kinase 2 (Homo sapiens) (UniProt P24941); experiment: Inhibition of CDK2 at 10 uM by HTRF assay relative to control; summary of the method: as §1
# [12] = molecular target: Vascular endothelial growth factor receptor 2 (Homo sapiens) (UniProt P35968); experiment: Inhibition of KDR at 10 uM by HTRF assay relative to control; summary of the method: as §1
# Sequence of Focal adhesion kinase 1 (Homo sapiens) (Q05397 2-1052 limits assumed): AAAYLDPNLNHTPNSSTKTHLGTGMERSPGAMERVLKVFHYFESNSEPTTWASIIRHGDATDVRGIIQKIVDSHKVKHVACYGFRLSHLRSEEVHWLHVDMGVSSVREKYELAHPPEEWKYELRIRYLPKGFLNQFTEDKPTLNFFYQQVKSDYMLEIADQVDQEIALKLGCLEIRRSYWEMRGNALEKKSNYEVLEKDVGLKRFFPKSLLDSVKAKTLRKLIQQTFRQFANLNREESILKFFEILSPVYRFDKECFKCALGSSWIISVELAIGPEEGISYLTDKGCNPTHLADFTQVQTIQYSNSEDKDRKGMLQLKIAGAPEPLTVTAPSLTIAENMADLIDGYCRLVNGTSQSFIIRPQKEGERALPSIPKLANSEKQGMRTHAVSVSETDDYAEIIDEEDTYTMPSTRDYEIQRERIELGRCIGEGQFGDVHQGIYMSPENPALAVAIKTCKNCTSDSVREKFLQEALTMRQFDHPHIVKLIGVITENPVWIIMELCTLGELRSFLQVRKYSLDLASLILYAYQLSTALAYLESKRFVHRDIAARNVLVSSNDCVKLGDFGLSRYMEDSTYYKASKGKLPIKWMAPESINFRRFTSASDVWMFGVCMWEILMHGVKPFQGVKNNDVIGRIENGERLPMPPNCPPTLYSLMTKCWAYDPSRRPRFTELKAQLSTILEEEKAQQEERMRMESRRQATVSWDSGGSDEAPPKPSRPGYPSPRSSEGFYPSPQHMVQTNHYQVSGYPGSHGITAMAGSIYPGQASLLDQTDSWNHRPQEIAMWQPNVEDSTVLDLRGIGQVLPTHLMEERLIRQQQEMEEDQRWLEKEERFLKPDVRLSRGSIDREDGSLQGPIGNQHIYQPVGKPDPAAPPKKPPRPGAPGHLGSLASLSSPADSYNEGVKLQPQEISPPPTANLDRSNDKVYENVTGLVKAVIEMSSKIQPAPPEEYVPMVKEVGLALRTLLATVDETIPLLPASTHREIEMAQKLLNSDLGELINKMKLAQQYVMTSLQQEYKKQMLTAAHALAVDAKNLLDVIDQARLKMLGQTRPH
# Sequence of MAP kinase-activated protein kinase 2 (Homo sapiens) (P49137 whole entry, looked up): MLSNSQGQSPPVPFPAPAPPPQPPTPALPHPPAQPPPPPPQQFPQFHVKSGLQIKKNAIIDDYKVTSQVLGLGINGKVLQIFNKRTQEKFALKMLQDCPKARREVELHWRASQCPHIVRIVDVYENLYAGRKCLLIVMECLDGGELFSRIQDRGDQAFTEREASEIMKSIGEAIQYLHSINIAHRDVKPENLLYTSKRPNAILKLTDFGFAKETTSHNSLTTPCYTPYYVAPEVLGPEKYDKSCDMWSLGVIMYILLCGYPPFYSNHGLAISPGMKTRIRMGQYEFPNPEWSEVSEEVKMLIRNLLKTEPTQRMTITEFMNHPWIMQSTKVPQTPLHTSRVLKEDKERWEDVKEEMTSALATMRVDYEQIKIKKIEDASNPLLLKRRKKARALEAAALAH
# Sequence of Platelet-derived growth factor receptor beta (Homo sapiens) (P09619 whole entry): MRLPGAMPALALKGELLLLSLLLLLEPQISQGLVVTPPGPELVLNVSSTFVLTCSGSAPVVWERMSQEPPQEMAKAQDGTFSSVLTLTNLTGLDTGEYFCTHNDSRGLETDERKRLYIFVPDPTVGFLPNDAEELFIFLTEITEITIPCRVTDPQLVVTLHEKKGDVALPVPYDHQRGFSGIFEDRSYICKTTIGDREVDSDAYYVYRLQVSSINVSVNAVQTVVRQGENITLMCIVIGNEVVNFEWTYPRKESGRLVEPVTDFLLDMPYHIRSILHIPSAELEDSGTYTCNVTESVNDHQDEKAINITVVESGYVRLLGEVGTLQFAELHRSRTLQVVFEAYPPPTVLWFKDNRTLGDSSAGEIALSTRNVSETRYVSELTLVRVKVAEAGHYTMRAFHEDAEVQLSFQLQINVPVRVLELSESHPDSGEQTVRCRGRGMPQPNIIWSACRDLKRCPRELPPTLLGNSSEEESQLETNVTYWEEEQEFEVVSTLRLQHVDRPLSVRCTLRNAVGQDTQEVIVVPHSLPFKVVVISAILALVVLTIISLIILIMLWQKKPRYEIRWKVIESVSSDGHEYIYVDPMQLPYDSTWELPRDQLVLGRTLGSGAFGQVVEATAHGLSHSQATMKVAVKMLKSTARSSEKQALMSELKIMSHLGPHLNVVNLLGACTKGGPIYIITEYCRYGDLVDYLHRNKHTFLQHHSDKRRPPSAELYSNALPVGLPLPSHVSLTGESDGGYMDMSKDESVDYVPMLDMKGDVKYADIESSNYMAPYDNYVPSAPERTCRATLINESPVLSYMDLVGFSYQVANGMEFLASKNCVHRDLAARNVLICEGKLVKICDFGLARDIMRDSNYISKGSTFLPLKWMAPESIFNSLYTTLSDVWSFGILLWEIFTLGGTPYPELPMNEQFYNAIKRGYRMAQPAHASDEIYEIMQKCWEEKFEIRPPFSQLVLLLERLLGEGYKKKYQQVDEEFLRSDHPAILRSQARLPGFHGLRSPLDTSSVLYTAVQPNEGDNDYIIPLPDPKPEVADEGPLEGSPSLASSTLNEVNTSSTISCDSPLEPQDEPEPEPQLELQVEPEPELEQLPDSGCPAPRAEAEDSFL
# Sequence of Fibroblast growth factor receptor 1 (Homo sapiens) (P11362 22-822 limits assumed): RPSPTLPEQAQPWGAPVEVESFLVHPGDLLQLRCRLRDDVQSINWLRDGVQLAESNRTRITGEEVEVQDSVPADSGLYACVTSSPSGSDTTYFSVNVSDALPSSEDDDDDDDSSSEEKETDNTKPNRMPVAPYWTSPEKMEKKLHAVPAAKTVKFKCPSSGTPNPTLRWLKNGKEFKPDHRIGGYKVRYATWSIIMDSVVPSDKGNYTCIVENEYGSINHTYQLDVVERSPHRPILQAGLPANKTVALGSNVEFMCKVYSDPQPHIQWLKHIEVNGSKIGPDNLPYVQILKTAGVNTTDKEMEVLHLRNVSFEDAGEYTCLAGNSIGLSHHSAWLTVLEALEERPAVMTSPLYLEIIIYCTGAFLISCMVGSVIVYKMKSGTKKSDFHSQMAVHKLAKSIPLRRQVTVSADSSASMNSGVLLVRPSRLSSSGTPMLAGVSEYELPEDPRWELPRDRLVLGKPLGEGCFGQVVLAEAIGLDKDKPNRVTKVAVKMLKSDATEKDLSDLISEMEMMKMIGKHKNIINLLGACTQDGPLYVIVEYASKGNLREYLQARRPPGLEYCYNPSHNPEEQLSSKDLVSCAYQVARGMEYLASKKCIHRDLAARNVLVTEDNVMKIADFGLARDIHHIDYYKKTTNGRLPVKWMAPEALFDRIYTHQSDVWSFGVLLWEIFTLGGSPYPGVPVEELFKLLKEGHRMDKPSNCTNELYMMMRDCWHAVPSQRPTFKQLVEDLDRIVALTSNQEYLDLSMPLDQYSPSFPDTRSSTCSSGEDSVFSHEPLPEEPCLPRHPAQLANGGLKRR
# Sequence of 3-phosphoinositide-dependent protein kinase 1 (Homo sapiens) (O15530 whole entry, looked up): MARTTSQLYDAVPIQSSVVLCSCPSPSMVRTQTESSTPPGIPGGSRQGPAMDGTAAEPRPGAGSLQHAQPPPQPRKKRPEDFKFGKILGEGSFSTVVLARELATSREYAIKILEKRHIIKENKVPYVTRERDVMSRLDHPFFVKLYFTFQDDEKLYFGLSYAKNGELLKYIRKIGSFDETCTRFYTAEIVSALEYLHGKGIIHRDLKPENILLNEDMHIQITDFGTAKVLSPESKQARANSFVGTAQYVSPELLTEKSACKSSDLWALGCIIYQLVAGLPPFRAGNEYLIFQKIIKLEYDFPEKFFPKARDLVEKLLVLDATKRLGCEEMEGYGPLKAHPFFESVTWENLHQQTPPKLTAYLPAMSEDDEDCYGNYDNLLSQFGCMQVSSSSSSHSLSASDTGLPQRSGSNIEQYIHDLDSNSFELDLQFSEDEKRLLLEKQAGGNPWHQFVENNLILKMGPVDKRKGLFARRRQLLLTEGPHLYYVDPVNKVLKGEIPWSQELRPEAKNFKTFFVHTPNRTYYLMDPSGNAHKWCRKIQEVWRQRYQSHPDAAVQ
# Sequence of Tyrosine-protein kinase Lck (Homo sapiens) (P06239 2-509 limits assumed): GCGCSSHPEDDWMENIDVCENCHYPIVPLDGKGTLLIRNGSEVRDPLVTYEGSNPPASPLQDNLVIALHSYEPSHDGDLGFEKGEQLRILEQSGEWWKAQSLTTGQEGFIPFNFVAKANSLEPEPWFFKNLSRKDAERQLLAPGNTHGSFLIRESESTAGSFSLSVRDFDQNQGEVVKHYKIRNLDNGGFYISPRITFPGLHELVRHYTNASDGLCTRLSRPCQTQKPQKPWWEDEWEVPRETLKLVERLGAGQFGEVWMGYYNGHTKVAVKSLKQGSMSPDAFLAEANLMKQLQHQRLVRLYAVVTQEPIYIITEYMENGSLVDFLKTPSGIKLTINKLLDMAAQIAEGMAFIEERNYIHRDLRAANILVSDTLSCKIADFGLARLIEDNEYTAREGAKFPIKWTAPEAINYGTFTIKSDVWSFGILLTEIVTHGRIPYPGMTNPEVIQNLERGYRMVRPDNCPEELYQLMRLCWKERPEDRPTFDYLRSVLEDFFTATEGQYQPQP
# Sequence of Calcium/calmodulin-dependent protein kinase type II subunit alpha (Homo sapiens) (Q9UQM7 whole entry): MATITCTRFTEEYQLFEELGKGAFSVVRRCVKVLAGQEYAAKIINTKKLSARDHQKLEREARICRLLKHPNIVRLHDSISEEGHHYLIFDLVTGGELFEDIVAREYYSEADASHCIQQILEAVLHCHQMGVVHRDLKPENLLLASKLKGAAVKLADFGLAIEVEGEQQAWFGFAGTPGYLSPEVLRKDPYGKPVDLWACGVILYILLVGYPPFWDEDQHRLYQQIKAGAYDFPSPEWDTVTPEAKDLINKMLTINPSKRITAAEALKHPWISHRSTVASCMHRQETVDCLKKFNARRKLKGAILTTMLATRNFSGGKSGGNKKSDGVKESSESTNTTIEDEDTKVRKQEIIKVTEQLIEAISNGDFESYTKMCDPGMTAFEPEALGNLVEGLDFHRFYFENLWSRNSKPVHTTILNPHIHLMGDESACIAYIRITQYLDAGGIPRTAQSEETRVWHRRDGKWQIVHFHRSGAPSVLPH
Structure (SMILES),inhibition [1] [%],inhibition [2] [%],inhibition [3] [%],inhibition [4] [%],inhibition [5] [%],inhibition [6] [%],inhibition [7] [%],inhibition [8] [%],inhibition [9] [%],inhibition [10] [%],inhibition [11] [%],inhibition [12] [%]
Nc1nc(Nc2ccc3ncsc3c2)cc(N2CCC[C@H]2C(=O)NCCc2cccc(I)c2)n1,16,7,4,3,0,0,1,0,13,14,5,17
O=C(NC1Cc2ccccc2C1)c1cccc(Nc2ccnc(N3CCN(c4ccccc4)CC3)n2)c1,0,0,0,4,0,0,0,2,2,8,2,6
Cc1ccc(CN2CCN(c3nccc(C(C#N)c4ccccn4)n3)CC2)cc1 (centres undefined),10,1,3,0,0,0,0,0,5,14,7,0
O=C(C1CCN(c2nccc(Nc3ccccc3)n2)CC1)N1CC[C@@H](O)C1,0,2,0,4,0,0,6,0,4,6,5,4
O=C(COc1ccccc1)N1CCN(c2nccc(Nc3ccc4ncsc4c3)n2)CC1,5,0,15,0,22,0,3,1,16,30,8,35
Cc1cccc(CN2CCN(c3cc(N(C)c4cccc(C)c4)ncn3)CC2)c1,6,3,4,0,0,0,0,5,5,6,0,3
Cc1cccc(Nc2nccc(Nc3cccc(C(=O)NCc4ccc(N(C)C)cc4)c3)n2)c1,6,0,17,4,0,0,0,1,20,24,1,11
CN(C)CC(C)(C)CNC(=O)[C@@H]1CCCN1c1nccc(Nc2ccccc2)n1,0,10,4,4,0,0,12,0,4,5,9,5
COc1ccc(NC(=O)Cc2ccc(Nc3cc(N(C)c4cccc(C)c4)ncn3)cc2)cn1,4,1,5,0,0,0,20,0,16,22,6,8
Cc1cccc(Oc2ccnc(N3CCN(CC(=O)Nc4cccc5c4CCCC5)CC3)n2)c1,0,0,0,0,0,0,0,1,0,6,4,0
Cc1cccc(Nc2ncnc3c2CN(C(=O)c2ccc(N(C)C)c4ccccc24)CC3)c1,0,0,7,0,0,0,1,0,0,10,24,6
O=C(CN1CCN(c2ncnc3c2CN(Cc2ccccc2)CC3)CC1)Nc1cc(F)ccc1F,2,0,0,0,0,0,0,0,0,5,9,1
CN(C)CC(C)(C)CNC(=O)C1CCN(c2cc(N3CCOCC3)nc(N)n2)CC1,0,0,3,0,0,0,0,0,21,6,8,12
CC(=O)N1CCN(C(=O)c2cccc(Nc3cc(N(C)c4cccc(C)c4)ncn3)c2)CC1,15,0,17,0,27,0,5,0,21,42,9,41
COC(=O)C(CO)NC(=O)[C@@H]1CCCN1c1nccc(Oc2cccc(C)c2)n1 (some centres undefined),0,0,6,1,0,0,0,0,0,0,6,5
O=C(NCc1cccnc1)c1cccc(-c2ccc(Nc3ccc4ncsc4c3)nn2)c1,41,4,67,6,42,0,43,5,49,85,0,62
Cc1cccc(N(C)c2cc(Nc3cccc(C(=O)NCc4ccncc4)c3)ncn2)c1,0,0,20,0,9,0,0,0,0,33,20,19
Cc1cccc(N(C)c2cc(N3CCN(CC(=O)Nc4nc(-c5ccccc5)cs4)CC3)ncn2)c1,0,5,5,3,0,0,14,0,0,7,2,9
Cc1cccc(Oc2ccnc(N3CCC[C@H]3C(=O)NCc3cccnc3)n2)c1,0,0,0,0,0,0,0,0,0,11,8,4
O=C(c1nc(SCc2ccc(Cl)cc2)n2ccccc12)N1CCN(c2ncnc3c2CN(Cc2ccccc2)CC3)CC1,3,0,0,1,0,0,0,0,0,7,0,10
Cc1cccc(Oc2ccnc(N3CCN(C(=O)c4c(C)noc4C)CC3)n2)c1,0,0,0,0,0,0,7,1,5,5,2,18
CC(=O)CCCCC(=O)N1CCN(c2nccc(Oc3cccc(C)c3)n2)CC1,0,2,4,1,0,0,1,0,11,4,10,14

# Reference: ChEMBL document CHEMBL1150387, “Development and experimental validation of a docking strategy for the generation of kinase-targeted libraries” (J Med Chem, 2008)
